Results taken from paper PMC2156157 (The Journal of Cell Biology, 1999).
Ends that are not written are not given here. * marks the point of attachment. Biotin = O=C1N[C@H]2[C@H](CS[C@H]2CCCCC(=O)*)N1

Legend:
GST-EBP50 [1] = assay: blot overlay, GST-EBP50; type: binding, human; details: blot overlay assays (not shown)
GST-PDZ2 (PDZ2 of EBP50) = assay: GST-PDZ2 affinity resin binding of radiolabeled protein; design: species or system human
How it was run: (§1)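 GST or GST-EBP50, PDZ1 or PDZ2 fusion (10 µg) was immobilised on glutathione agarose. Binding ran in binding buffer + 0.1% Triton X-100 for 3 h at 4°C. Resin washed three times in TEE/1 M NaCl/1% Triton, then three times in binding buffer/1% Triton. Eluate acetone-precipitated; SDS-PAGE and phosphorimaging; ≥3 repeats.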

[2] = test system: SH3 domain of c-Src and c-Yes; details: biochemical assays; ref Sudol 1994; cited from earlier work
GST [3] = assay: GST control resin binding of radiolabeled protein; details: 10 μg; radiolabeled full-length YAP65; 1 M NaCl washes
How it was run: as §1

[4] = test system: apical membrane of airway epithelial cells; type: cell-based, human; details: 16HBE14o− cells on transwell filters 7–10 d after confluence, confocal
How it was run: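 Samples were 16HBE14o− filters (7–10 d post-confluence) or primary nasal cultures (air-liquid interface, 40–50 d). Fixation was 4% paraformaldehyde, 5–20 min, room temperature. Blocking used milk/BSA/Triton (16HBE14o−) or 10–20% goat serum (primary). Primary antisera ran 4–12 h: ezrin 1:300, ZO-1 1:200, EBP50 1:500 or 1:200, YAP65 1:300 or 1:200. Primary cultures also got 70 nM FITC-phalloidin. Texas red/FITC secondaries, XZ confocal imaging.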

GST-EBP50 [5] = assay: GST-EBP50 affinity resin binding of radiolabeled proteins; design: species or system human; details: in vitro, conclusion from competition and resin binding
How it was run: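 GST-EBP50 (10 µg) on glutathione agarose was preincubated for 2 h with or without biotinylated C-terminal peptides. Peptides were given at 400 nM, or at increasing concentrations of YAP65 wild-type peptide. Incubation lasted 3 h at 4°C, followed by high-salt (1 M NaCl) and detergent washes. Bound and unbound fractions read by SDS-PAGE and phosphorimaging.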

GST-PDZ1 (PDZ1 of EBP50) = assay: GST-PDZ1 affinity resin binding of radiolabeled protein; design: species or system human; details: 10 μg; radiolabeled full-length YAP65; 1 M NaCl washes
How it was run: as §1

GST-EBP50 [6] = assay: GST-EBP50 pull-down from 16HBE14o− lysate, Western blot; type: binding, human; details: 10 μg GST-EBP50, 16HBE14o− lysate
How it was run: (§2)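 Human bronchial epithelial 16HBE14o− cells lysed in RIPA with 250 µM orthovanadate and protease inhibitors, then cleared at 40,000 g. GST or GST fusion protein (10 µg) on glutathione agarose was incubated with lysate (100 µg or ~200 µg) in binding buffer + 0.1% Triton X-100 for 3 h at 4°C. Washes: TEE/1 M NaCl/1% Triton, then binding buffer. Bound protein detected by 10% SDS-PAGE and immunoblot; ≥3 repeats.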

GST [7] = assay: GST control pull-down from 16HBE14o− lysate, Western blot; type: binding; details: 10 μg GST
How it was run: as §2

GST-PDZ2 = GST-PDZ2 pull-down from 16HBE14o− lysate, Western blot; type: binding, human; details: 10 μg GST-PDZ2, ∼200 μg 16HBE14o− lysate
How it was run: (§3)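 GST fusion protein (10 μg) immobilized on glutathione agarose and incubated 3 h at 4°C with ~200 μg 16HBE14o− lysate. Lysate made in RIPA with 250 μM orthovanadate and protease inhibitors, cleared at 40,000 g, and diluted in binding buffer + 0.1% Triton X-100. Beads washed in TEE/1 M NaCl/1% Triton, then in binding buffer/1% Triton. Eluates run on SDS-PAGE and Western blotted; each assay run at least three times.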

GST-PDZ1 = GST-PDZ1 pull-down from 16HBE14o− lysate, Western blot; type: binding, human; details: 10 μg GST-PDZ1, ∼200 μg 16HBE14o− lysate
How it was run: as §3

c-Yes = type: cell-based, human; details: 16HBE14o− on transwell filters, mouse anti–c-Yes (1:100), XZ confocal
How it was run: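 16HBE14o− clones stably expressing GFP-YAP65 chimeras were selected with G418 and screened by fluorescence and anti-GFP blot. Cells were grown to confluence on transwell filters and fixed in 4% paraformaldehyde. After blocking (milk/BSA/0.1% Triton X-100, 3 h), they were stained with mouse anti-c-Yes (1:100) and fluorescent secondary antiserum, then scanned in XZ by confocal microscopy. At least two independent clones per line were analysed.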

Substance: YAPwt: the COOH-terminal 10 amino acids of YAP65 (Biotin-SGSGLDKESFLTWL)
- binding to GST-EBP50 in blot overlay (GST-EBP50 [1]): bound GST-EBP50
- preferential binding to PDZ2 versus PDZ1 (GST-PDZ2 (PDZ2 of EBP50); GST fusion proteins of PDZ1 and PDZ2, pull-down (Fig. 5 C), discussion statement): preferential binding of YAP65 to PDZ2

Substance: YAP65: Yes-associated protein 65; full-length human, in vitro translated, or endogenous
- binding to SH3 domain of c-Src and c-Yes [2]: bind the SH3 domain of c-Src and c-Yes, although the affinity for c-Yes was greater
- association with GST (GST [3]): not with GST or GST-PDZ1
- localization of endogenous protein [4]: preferentially accumulated at the apical membrane
- affinity for EBP50 (GST-EBP50 [5]): appear to bind EBP50 with high affinity
- association with GST-PDZ1 (GST-PDZ1 (PDZ1 of EBP50)): not with GST or GST-PDZ1
- association with GST-PDZ2 (GST-PDZ2 (PDZ2 of EBP50); 10 μg, radiolabeled full-length YAP65, 1 M NaCl washes): associated with GST-EBP50 and GST-PDZ2 of EBP50
- association with GST-EBP50 from lysate (GST-EBP50 [6]): bound to the GST-EBP50 beads
- association with GST from lysate (GST [7]): not to GST beads

Substance: c-Yes: nonreceptor tyrosine kinase of the Src family
- association with GST-PDZ2 from lysate (GST-PDZ2): easily visualized in the bound fraction of GST-EBP50 and GST-PDZ2 affinity resins
- association with GST-PDZ1 from lysate (GST-PDZ1): no c-Yes was found to associate with GST or with GST-PDZ1
- association with GST-EBP50 from lysate (GST-EBP50 [6]): easily visualized in the bound fraction of GST-EBP50 and GST-PDZ2 affinity resins
- association with GST from lysate (GST [7]): no c-Yes was found to associate with GST or with GST-PDZ1

Substance: GFP-YAP65/−4: GFP fused with YAP65 lacking the last four amino acids
- c-Yes distribution in cells stably overexpressing the chimera (c-Yes): a significant amount of c-Yes was redistributed to the lateral cell borders
